Source: paper PMC12541585 (Acta Pharmaceutica Sinica. B, 2025)

Tested on: MDA-MB-231 xenograft
Experiment: MDA-MB-231 xenograft model
Format: in vivo, BALB/c nude mice
Conditions: immunohistochemical staining of MDA-MB-231 tumors, vs control group
Method in brief: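 Female nude mice received 5×10^6 MDA-MB-231 cells in 100 μL Matrigel/PBS (1:1) subcutaneously into the right flank. At ≥80 mm³, mice were randomised into five groups, each dosed intraperitoneally every three days: test compound at 0.1, 0.5 or 1 mg/kg, paclitaxel 4 mg/kg, or PBS. Excised tumour sections were stained with anti-CXCR4 (1:100, 4 °C overnight), then HRP secondary (30 min) and DAB.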

CC(=O)O[C@H]1C(=O)[C@@]2(C)[C@H]([C@H](OC(=O)c3ccccc3)[C@]3(O)C[C@H](OC(=O)[C@H](O)[C@@H](NC(=O)c4ccccc4)c4ccccc4)C(C)=C1C3(C)C)[C@]1(OC(C)=O)CO[C@@H]1C[C@@H]2O [PTX, Paclitaxel]
proportion of CXCR4-positive cells in tumor tissue: little effect
